Data from ChEMBL document CHEMBL4014327 (J Med Chem, 2017).
In brackets after ≈: the same amount, converted by molar mass.

Assays:
[1] = Fraction unbound in rat plasma; format: ADME, cell-free
In short: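 Fraction unbound in plasma measured by equilibrium dialysis.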

CYP2D6 = CYP2D6 (Homo sapiens, UniProt P10635); test: Inhibition of CYP2D6 in human liver microsomes at 3 uM; format: ADME
[2] = Solubility of compound in phosphate buffer at pH 6.7; format: physicochemical
In short: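 Solubility of crystalline material measured in phosphate-buffered saline pH 6.7, unbuffered water pH 8.1 and simulated fasted-state intestinal fluid pH 6.5, reported in μg/mL.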

[3] = Half life in Wistar Han rat at 1 mg/kg, iv administered as single dose; format: ADME, organism-based; conditions: in vivo
[4] = Half life in Wistar Han rat at 5 mg/kg, po administered as single dose; format: ADME, organism-based; conditions: in vivo
[5] = Half life in cynomolgus monkey at 1 mg/kg, iv administered as single dose; format: ADME, organism-based, Macaca fascicularis; conditions: in vivo
CYP2C9 = CYP2C9 (Homo sapiens, UniProt P11712); test: Inhibition of CYP2C9 in human liver microsomes at 3 uM; format: ADME
Canis familiaris = test: Plasma clearance in Beagle dog at 1 mg/kg, iv administered as single dose; format: ADME, organism-based, Canis lupus familiaris; conditions: in vivo
Cynomolgus monkey = test: Plasma clearance in cynomolgus monkey at 1 mg/kg, iv administered as single dose; format: ADME, organism-based, Macaca fascicularis; conditions: in vivo
[6] = Volume of distribution at steady state in Wistar Han rat at 1 mg/kg, iv administered as single dose; format: ADME, organism-based; conditions: in vivo, read-out: Vdss
In short: (§1)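 Single-dose pharmacokinetic study in male animals, with iv and separate oral administration. Steady-state volume of distribution was derived from plasma concentrations after the iv dose.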

[7] = Volume of distribution at steady state in Beagle dog at 1 mg/kg, iv administered as single dose; format: ADME, organism-based, Canis lupus familiaris; conditions: in vivo, read-out: Vdss; in short: as §1
[8] = Oral bioavailability in Beagle dog at 5 mg/kg administered as single dose; format: ADME, organism-based, Canis lupus familiaris; conditions: in vivo
[9] = Oral bioavailability in cynomolgus monkey at 5 mg/kg administered as single dose; format: ADME, organism-based, Macaca fascicularis; conditions: in vivo
[10] = target: Interleukin-1 receptor-associated kinase 1 (Homo sapiens) (UniProt P51617); test: Inhibition of recombinant human GST-tagged IRAK1 expressed in baculovirus at 200 nM
[11] = target: MAP kinase-interacting serine/threonine-protein kinase 2 (Homo sapiens) (UniProt Q9HBH9); test: Inhibition of N-terminal-GST-tagged human full length MNK2 expressed in baculovirus at 200 nM
[12] = target: Dual specificity protein kinase CLK4 (Homo sapiens) (UniProt Q9HAZ1); test: Inhibition of recombinant human full length GST-tagged CLK4 expressed in baculovirus at 200 nM
[13] = target: Casein kinase I isoform gamma-2 (Homo sapiens) (UniProt P78368); test: Inhibition of CK1gamma2 in human THP1 cell lysate at 200 nM
[14] = target: Vascular endothelial growth factor receptor 2 (Homo sapiens, UniProt P35968); test: Inhibition of human recombinant VEGFR2 at 10 uM using CAGAGAIETDKEYYTVKD as substrate after 60 mins by Lance method
Cytochrome P450 1A2 = Cytochrome P450 1A2 (Homo sapiens, UniProt P05177); test: Time dependent inhibition of CYP1A2 in human liver microsomes at 100 uM; format: ADME
In short: (§2)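 Time-dependent inhibition assessed in pooled human liver microsomes with probe substrates, test compound at 100 μM.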

Cytochrome P450 2C9 = Cytochrome P450 2C9 (Homo sapiens, UniProt P11712); test: Time dependent inhibition of CYP2C9 in human liver microsomes at 100 uM; format: ADME; in short: as §2
Cytochrome P450 2D6 = Cytochrome P450 2D6 (Homo sapiens, UniProt P10635); test: Time dependent inhibition of CYP2D6 in human liver microsomes at 100 uM; format: ADME
In short: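 Pooled human liver microsomes with CYP probe substrates. Time-dependent inhibition was assessed across CYP1A2, 2B6, 2C8, 2C9, 2C19 and 2D6, with test compound at 100 μM.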

Rattus norvegicus = test: Inhibition of LPS induced TNFalpha secretion in Sprague-Dawley rat assessed as decrease in TNFalpha level in serum at 30 mg/kg, po pretreated for 1 hr followed by LPS challenge measured after 1.5 hrs relative to control; format: functional
In short: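 Male Sprague-Dawley rats, 6-8 weeks old, n = 6-9 per group. Test article was given orally at 0.3, 1, 3 or 30 mg/kg as a solution or suspension in 0.5% methylcellulose and 2% Tween 80 in water; controls received vehicle alone. Ultrapure LPS (0.01 mg/kg) was given iv 1 h later. Blood was drawn 1.5 h after challenge, and serum TNF was measured by MSD.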

Plasma [15] = test: Free plasma concentration in Sprague-Dawley rat LPS model at 0.3 mg/kg, po after 2.5 hrs; format: ADME, organism-based; conditions: in vivo
In short: (§3)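 Male Sprague−Dawley rats, 6−8 weeks old, n = 6−9 per group. Dosed orally at 0.3, 1, 3 or 30 mg/kg in 0.5% methylcellulose/2% Tween 80 in water. Ultrapure LPS 0.01 mg/kg iv given 1 h after dosing. Plasma exposure taken 2.5 h after oral dosing and reported as free concentration using fraction unbound in rat plasma.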

Plasma [16] = test: Free plasma concentration in Sprague-Dawley rat LPS model at 3 mg/kg, po after 2.5 hrs; format: ADME, organism-based; conditions: in vivo; in short: as §3
Plasma [17] = test: Free plasma concentration in Sprague-Dawley rat LPS model at 30 mg/kg, po after 2.5 hrs; format: ADME, organism-based; conditions: in vivo; in short: as §3

Sequence of Vascular endothelial growth factor receptor 2 (P35968 whole entry): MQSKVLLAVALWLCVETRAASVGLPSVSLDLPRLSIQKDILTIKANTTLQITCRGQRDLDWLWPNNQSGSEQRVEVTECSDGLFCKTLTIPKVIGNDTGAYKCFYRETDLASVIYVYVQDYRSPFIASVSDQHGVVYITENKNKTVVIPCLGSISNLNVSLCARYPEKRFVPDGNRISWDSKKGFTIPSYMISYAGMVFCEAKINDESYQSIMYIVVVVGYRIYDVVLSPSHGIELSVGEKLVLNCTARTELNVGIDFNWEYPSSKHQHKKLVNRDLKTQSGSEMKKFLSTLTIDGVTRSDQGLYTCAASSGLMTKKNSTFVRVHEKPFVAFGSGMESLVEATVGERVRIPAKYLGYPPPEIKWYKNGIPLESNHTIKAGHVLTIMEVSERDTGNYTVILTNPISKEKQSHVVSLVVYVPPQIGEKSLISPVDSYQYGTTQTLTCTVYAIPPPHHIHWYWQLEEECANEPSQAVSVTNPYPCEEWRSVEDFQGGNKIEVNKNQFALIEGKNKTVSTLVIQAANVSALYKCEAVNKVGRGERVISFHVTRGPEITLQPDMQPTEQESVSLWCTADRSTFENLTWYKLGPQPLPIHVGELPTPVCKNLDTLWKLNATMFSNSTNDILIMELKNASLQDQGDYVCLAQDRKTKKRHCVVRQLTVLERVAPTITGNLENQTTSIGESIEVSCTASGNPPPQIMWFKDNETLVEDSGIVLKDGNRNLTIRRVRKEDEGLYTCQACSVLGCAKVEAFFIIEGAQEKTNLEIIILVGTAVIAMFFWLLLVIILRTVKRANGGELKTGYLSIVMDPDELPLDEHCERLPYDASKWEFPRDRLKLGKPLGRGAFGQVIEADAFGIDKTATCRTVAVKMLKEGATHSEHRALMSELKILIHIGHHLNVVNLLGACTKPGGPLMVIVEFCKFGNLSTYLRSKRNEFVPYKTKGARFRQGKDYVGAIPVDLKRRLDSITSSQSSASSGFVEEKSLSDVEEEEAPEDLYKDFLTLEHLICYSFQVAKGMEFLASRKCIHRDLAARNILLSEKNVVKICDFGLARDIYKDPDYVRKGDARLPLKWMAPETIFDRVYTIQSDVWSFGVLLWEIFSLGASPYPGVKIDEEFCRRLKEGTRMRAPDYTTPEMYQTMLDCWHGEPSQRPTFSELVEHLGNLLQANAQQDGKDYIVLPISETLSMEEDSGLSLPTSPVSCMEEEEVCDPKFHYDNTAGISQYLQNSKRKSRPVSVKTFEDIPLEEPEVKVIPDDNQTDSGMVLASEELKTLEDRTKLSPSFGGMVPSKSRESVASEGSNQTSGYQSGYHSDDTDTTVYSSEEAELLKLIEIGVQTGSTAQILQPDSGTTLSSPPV
Sequence of Cytochrome P450 1A2 (P05177 whole entry): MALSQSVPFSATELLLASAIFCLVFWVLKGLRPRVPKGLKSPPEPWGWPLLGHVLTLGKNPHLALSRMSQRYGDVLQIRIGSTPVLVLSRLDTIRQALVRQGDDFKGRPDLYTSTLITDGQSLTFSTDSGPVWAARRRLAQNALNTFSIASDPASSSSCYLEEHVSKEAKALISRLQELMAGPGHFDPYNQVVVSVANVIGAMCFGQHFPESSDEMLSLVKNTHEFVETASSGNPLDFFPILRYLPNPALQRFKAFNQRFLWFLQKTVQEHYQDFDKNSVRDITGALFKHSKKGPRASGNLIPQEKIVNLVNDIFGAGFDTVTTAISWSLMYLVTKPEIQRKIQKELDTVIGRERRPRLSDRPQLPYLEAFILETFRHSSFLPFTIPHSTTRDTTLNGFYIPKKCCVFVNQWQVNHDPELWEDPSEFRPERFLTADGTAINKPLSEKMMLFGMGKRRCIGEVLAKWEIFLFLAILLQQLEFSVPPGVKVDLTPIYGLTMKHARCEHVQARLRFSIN
Sequence of Casein kinase I isoform gamma-2 (Homo sapiens) (P78368 whole entry, looked up, canonical isoform): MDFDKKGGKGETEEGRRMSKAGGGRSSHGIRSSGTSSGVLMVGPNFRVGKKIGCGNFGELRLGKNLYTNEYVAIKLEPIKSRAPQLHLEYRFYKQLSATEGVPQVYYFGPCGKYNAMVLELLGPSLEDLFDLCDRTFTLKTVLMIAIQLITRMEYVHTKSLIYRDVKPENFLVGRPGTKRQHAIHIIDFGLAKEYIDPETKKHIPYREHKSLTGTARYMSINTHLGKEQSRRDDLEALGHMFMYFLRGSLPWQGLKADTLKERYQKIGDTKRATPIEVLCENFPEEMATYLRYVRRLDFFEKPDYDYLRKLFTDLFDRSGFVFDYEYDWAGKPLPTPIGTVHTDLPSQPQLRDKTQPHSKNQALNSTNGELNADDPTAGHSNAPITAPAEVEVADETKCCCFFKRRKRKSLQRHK
Sequence of Dual specificity protein kinase CLK4 (Homo sapiens) (Q9HAZ1 whole entry, looked up, canonical isoform): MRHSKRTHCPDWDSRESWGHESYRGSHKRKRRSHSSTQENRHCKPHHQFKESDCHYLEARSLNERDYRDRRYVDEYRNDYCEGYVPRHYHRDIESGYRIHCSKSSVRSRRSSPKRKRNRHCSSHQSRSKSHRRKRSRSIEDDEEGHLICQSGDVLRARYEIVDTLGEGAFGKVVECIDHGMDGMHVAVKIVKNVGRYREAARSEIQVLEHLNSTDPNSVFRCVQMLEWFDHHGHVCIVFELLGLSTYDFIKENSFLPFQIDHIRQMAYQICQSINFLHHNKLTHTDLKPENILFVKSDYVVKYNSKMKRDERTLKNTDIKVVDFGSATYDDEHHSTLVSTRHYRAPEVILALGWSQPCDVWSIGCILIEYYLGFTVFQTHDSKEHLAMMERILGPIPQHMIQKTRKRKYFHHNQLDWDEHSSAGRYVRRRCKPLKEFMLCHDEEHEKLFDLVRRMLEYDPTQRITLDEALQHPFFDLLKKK
Sequence of MAP kinase-interacting serine/threonine-protein kinase 2 (Homo sapiens) (Q9HBH9 whole entry, looked up): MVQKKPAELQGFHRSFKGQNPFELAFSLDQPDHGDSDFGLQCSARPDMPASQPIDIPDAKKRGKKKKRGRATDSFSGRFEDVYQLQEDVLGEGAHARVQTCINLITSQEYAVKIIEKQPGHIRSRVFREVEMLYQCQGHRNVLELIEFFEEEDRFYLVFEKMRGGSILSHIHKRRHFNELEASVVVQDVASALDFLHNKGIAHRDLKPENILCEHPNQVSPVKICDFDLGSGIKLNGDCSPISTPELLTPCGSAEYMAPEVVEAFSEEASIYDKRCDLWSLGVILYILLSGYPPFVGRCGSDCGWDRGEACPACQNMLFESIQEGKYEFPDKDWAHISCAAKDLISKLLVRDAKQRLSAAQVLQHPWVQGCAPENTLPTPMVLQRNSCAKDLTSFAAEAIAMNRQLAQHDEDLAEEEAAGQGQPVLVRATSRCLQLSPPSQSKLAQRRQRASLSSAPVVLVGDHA
Sequence of Cytochrome P450 2D6 (P10635 whole entry): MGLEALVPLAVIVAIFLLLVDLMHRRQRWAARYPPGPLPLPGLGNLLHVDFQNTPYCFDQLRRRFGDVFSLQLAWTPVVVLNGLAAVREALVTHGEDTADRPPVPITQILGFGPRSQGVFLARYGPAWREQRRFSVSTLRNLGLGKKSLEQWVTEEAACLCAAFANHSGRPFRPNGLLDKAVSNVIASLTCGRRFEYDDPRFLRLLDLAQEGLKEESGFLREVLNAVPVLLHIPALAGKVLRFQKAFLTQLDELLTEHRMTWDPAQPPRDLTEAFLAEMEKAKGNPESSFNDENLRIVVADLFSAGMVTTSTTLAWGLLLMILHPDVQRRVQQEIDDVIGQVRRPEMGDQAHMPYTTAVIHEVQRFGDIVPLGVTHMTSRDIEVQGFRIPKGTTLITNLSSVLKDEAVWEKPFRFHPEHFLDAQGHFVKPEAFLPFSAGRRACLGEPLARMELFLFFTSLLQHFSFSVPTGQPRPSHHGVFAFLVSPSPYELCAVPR
Sequence of CYP2D6 (P10635 whole entry): as above
Sequence of Cytochrome P450 2C9 (P11712 whole entry): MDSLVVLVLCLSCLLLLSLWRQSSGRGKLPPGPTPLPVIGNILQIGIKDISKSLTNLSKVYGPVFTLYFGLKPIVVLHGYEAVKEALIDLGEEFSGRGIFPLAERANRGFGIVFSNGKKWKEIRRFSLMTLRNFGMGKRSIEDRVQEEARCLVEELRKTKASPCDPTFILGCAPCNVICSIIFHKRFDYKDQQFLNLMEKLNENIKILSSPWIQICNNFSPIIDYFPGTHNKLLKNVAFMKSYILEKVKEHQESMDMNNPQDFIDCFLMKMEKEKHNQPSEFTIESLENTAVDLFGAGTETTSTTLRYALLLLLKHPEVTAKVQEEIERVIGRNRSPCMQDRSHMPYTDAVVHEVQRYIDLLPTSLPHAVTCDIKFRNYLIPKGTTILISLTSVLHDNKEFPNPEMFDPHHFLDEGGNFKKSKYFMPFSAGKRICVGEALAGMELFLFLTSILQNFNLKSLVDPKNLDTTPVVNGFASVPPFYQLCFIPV
Sequence of CYP2C9 (P11712 whole entry): as above

Question: Which results are given for `CC[C@@H]1[C@H](F)C(=O)N[C@@H]1COc1nccc2cc(C(N)=O)c(OC)cc12` [ZIMLOVISERTIB]?
Answer: fraction unbound [1]: 0.3; inhibition at 3 µM (CYP2D6): < 5%; solubility [2]: 57 µg/mL (≈ 158 µM); half-life [3]: 0.6 h; half-life [4]: 1.4 to 2.1 h; half-life [5]: 1.7 h; inhibition at 3 µM (CYP2C9): < 5%; clearance (Canis familiaris): 10 mL/min/kg; clearance (Cynomolgus monkey): 10 mL/min/kg; Vd [6]: 1.8 L/kg; Vd [7]: 0.77 L/kg; bioavailability [8]: 41%; bioavailability [9]: 6.9%; inhibition [10]: > 70%; inhibition [11]: > 70%; inhibition [12]: > 70%; inhibition [13]: > 50%; inhibition [14]: > 50%; TDI (Cytochrome P450 1A2): Not Active; TDI (Cytochrome P450 2C9): Not Active; TDI (Cytochrome P450 2D6): Not Active; inhibition in vivo at 30 mg/kg (Rattus norvegicus): 87%; Cp(f) (Plasma [15]): 2.1 nM; Cp(f) (Plasma [16]): 19 nM; Cp(f) (Plasma [17]): 150 nM
